SMARCA2 act – increases SMARCA2 function in MMTV reporter cells | activation, % at 9.1 µM | MG213 cells, MMTV-luciferase reporter, dexamethasone, overnight | actives 1% (n = 370,000) | AID 652017; in the data active = activation above about 7.8%;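 also: 0% = vehicle wells and 100% = reference activator wells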
NR2E3 ag-1 – human photoreceptor-specific nuclear receptor agonism; Q9Y5X4; CHO-S Gal4-NCOR/VP16-NR2E3 two-hybrid, luciferase; inhibition of corepressor binding, % at 3.98 µM; actives 0.35% (n = 360,000);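 active = inhibition above the mean of all tested compounds plus 3 SD, cut at about 70% in these data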;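 also: 0% = DMSO with NR2E3 transfected cells and 100% = cells lacking NR2E3 construct; higher means lower luciferase signal from less NR2E3 corepressor binding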
NR2F2 inh – NR2F2 (human) inhibition, primary screen | AID 686940 | inhibition, % at 8.6 µM | actives 0.7% (n = 370,000) | HEK293T NGFI-A luciferase reporter, luminescence | P24468;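 active = inhibition above a per-plate cutoff, mean inhibition of test wells between control levels plus 3 SD, cut at about 38% in these data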;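 also: cells cotransfected with COUP-TFII expression vector driving the NGFI-A reporter; 0% = median of COUP-TF2 test wells and 100% = reporter-only cells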
NR2E3 ag-2 – activates human photoreceptor nuclear receptor NR2E3; Q9Y5X4; inhibition of corepressor binding, % at 4.78 µM; actives 0.12% (n = 320,000); GST-NR2E3/biotin-RetCOR TR-FRET, 1536-well;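 active = percent inhibition above the cutoff of mean plus 3 SD of all tested compounds, set per screening campaign, cut at about 20% in these data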;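 also: 0% = DMSO wells and 100% = biotin wells as full block of FRET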
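System: GST-tagged NR2E3 plus biotinylated RetCOR corepressor; Buffer or medium: pH 7.5 Tris-based buffer; Probe or stimulus: RetCOR corepressor, biotinylated, 7 nM; Doses: compound at 4.8 µM, single dose; Schedule: 5 h incubation at 4 °C; Technique: time-resolved FRET; Evaluation: percent inhibition of TR-FRET ratio; Replication: one well per compound, singlicate testing.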
GalR3 antag – human GalR3 antagonism | O60755 | HEK293 GalR3-CNG cAMP membrane potential fluorescence; galR3 body fused to GalR1 C-terminus | inhibition, % at 3 µM | actives 0.44% (n = 360,000) | AID 651719;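 active = inhibition above the screen-wide average plus 3 SD, cut at about 13% in these data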;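 also: forskolin and galanin both at EC90 stimulate the cells; cAMP rise reported by CNG channel membrane potential dye signal; 0% = forskolin plus galanin with DMSO and 100% = forskolin alone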
Target sequence (O60755 1-299 limits assumed): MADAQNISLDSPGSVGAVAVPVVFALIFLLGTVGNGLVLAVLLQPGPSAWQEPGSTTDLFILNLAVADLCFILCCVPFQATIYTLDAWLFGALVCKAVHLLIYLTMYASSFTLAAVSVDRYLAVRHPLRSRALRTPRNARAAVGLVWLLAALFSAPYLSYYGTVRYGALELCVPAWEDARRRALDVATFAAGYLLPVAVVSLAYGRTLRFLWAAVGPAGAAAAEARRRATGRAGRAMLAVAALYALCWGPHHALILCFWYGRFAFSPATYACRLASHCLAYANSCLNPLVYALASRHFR
NR2E3 ag confirm – NR2E3 agonism confirmed in two-hybrid assay. shares compounds with NR2E3 ag-1. CHO-S mammalian two-hybrid NR2E3-NCOR, luciferase luminescence. inhibition, % at 3.98 µM. actives 51% (n = 2,300). AID 624378;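 active = average inhibition above a cutoff equal to the mean inhibition of all tested compounds plus one SD, cut at about 70% in these data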;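 also: 0% = DMSO in NR2E3 cells and 100% = DMSO in cells lacking NR2E3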
VP16 counter – GAL4-VP16 reporter inhibition in NR2E3 agonist counterscreen. CHO-S GAL4-VP16 luciferase reporter, luminescence. inhibition, % at 3.98 µM. actives 29% (n = 2,300). shares compounds with NR2E3 ag-1;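 active = mean inhibition above a cutoff equal to the average over all tested compounds plus one standard deviation, cut at about 70% in these data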;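 also: luciferase from a UAS reporter driven by GAL4-VP16 transactivation; 0% = DMSO with VP16-transfected cells and 100% = DMSO with cells lacking VP16; higher means less reporter light so more repression of VP16 activity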
GalR3 conf – GalR3 (human) antagonism, confirmation; HEK293 GalR3 CNG cAMP biosensor, membrane potential fluorescence; galR3 fused to GalR1 carboxy tail; challenged with forskolin and galanin at EC90; actives 59% (n = 1,600); shares compounds with GalR3 antag; inhibition, % at 3 µM;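 active = inhibition above the primary screen's cutoff, the mean inhibition of all screened compounds plus 3 SD, cut at about 13% in these data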;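 also: 0% = forskolin plus galanin and 100% = forskolin alone with DMSO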
HEK-CNG parental – counter-screen for GalR3 antagonists: nonspecific agonists in parental HEK-CNG cells. activation, % at 3 µM. shares compounds with GalR3 antag. HEK293-CNG parental cells, cAMP membrane potential fluorescence; normalised: DMSO wells 0%, forskolin wells 100%. actives 10% (n = 1,600). AID 652268; in the data active = activation above about 1.3%
VP16 Luc counter – VP16 inhibition counter-screen for COUP-TFII; inhibition, % at 8.5 µM; actives 25% (n = 2,500); HEK293 Gal4-VP16 luciferase reporter, luminescence; AID 687007; shares compounds with NR2F2 inh; in the data active = inhibition above about 13%
NR2F2 inh conf – confirmation of human COUP-TFII (NR2F2) inhibitors; shares compounds with NR2F2 inh; HEK293 NGFI-A luciferase reporter, luminescence; inhibition, % at 8.5 µM; actives 45% (n = 2,500); AID 687008;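 active = mean inhibition over three repeats above a set limit taken from the earlier primary screen, cut at about 38% in these data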;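 also: 100% = cells given the luciferase reporter alone without the COUP-TF2 vector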
* = called active by the depositor. Compounds with a hit are over-represented: about 2.2% of the library has one in this group of screens.

`CC(=O)C1(C(=O)NC2CCCC2)CC(c2ccccn2)=NO1` (centres undefined) gave SMARCA2 act 0 and NR2F2 inh -25.
`O=C(O)c1ccccc1C(=O)Nc1ccc(Oc2cccc3ccccc23)cc1` gave SMARCA2 act -11, NR2E3 ag-1 67, NR2F2 inh 100*, GalR3 antag -7, NR2E3 ag confirm -16, VP16 counter 23, VP16 Luc counter 46* and NR2F2 inh conf 34.
O=C(CSc1nc2ccccc2c(=O)[nH]1)Nc1ccc(N2CCOCC2)c(Cl)c1 was read as SMARCA2 act -3, NR2E3 ag-1 49, NR2F2 inh 8, NR2E3 ag-2 5, GalR3 antag -7, NR2E3 ag confirm 27 and VP16 counter 46.
For O=C(C(=O)c1cc(Br)ccc1O)c1cc(Br)ccc1O the results were SMARCA2 act -7, NR2E3 ag-1 99*, NR2F2 inh 39*, GalR3 antag 87*, NR2E3 ag confirm 100*, VP16 counter 92*, GalR3 conf 44*, HEK-CNG parental 1, VP16 Luc counter 7 and NR2F2 inh conf 10.
C[C@H]1CCCN1c1ccc2c(c1)OCCCN(C1CC1)S2(=O)=O was read as SMARCA2 act -1 and NR2F2 inh -2.
Screening C=CCN1C(=O)[C@@H](CC(=O)NCCCOC)[C@]2(C(=O)OC)CCCCC=C12 returned SMARCA2 act -2 and NR2F2 inh 14.
Cc1nc2ncnn2c(N2CCN(c3cccc(C(F)(F)F)c3)CC2)c1C was read as SMARCA2 act -6, NR2E3 ag-1 71*, NR2F2 inh 44*, NR2E3 ag-2 -4, GalR3 antag -8, NR2E3 ag confirm 72*, VP16 counter 47, VP16 Luc counter 3 and NR2F2 inh conf 20.
CN=c1scc(-c2ccccc2F)n1/N=C/c1ccc[nH]1 was read as SMARCA2 act -14, NR2E3 ag-1 97*, NR2F2 inh 106*, NR2E3 ag-2 -1, GalR3 antag -4, NR2E3 ag confirm 90*, VP16 counter 80*, VP16 Luc counter 86* and NR2F2 inh conf 107*.
Cc1cc(Nc2ccccc2)nc(NCc2ccccc2)n1 was read as SMARCA2 act -6, NR2E3 ag-1 88*, NR2F2 inh 38*, NR2E3 ag-2 1, GalR3 antag -12, NR2E3 ag confirm 96*, VP16 counter 81*, VP16 Luc counter -5 and NR2F2 inh conf 21.
`CCOC(=O)[C@]12CCCCC/C=C\1N(CCc1ccc(Cl)cc1)C(=O)[C@H]2CC(=O)NCCCCc1ccccc1` gave SMARCA2 act -1 and NR2F2 inh -30.
`Cc1csc2ncnc(N3CCN(C(=S)Nc4ccc(C(F)(F)F)cc4)CC3)c12` gave SMARCA2 act -2, NR2E3 ag-1 66, NR2F2 inh 17, NR2E3 ag-2 -2, GalR3 antag 67*, NR2E3 ag confirm 95*, VP16 counter 83*, GalR3 conf 93* and HEK-CNG parental 1.8*.

Source: PubChem BioAssay (The Scripps Research Institute Molecular Screening Center)
